# Only some compounds are listed: those with a hit (about 1.6% of all), similar ones and a draw of the others.
# S100A4 MyoIIA: inhibitors of S100A4-myosin IIA peptide binding, primary screen, biochemical, fluorescence polarization, TAMRA-MyoIIA peptide. Protein S100-A4 (Homo sapiens), P26447. inhibition, % at 10.7 µM. 0.14% of 360,000 active. AID 652163, 2013;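 active = mean inhibition of at least 70% across replicates, with every replicate also reaching that level; inconclusive = mean inhibition reaches 70% but some replicates fall short; inactive = mean inhibition below 70%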
# Target sequence (P26447 whole entry, looked up): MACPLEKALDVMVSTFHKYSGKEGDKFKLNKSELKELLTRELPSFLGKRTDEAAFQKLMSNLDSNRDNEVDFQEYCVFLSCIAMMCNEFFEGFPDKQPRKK
#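 Test system: S100A4 monomer protein. Medium: HEPES buffer with Ca2+, pH 7.2. Reagent: fluorescent myosin IIA peptide, 5 nM. Compound dosing: single-point compound testing. Timing: 5 min between mix addition and reading. Benchmarks: DMSO neutral and TFP positive wells.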
# PvdQ acylase: P. aeruginosa PvdQ acylase inhibitors, primary screen, biochemical, fluorescence, plate reader and imaging, single point | PvdQ acylase [Pseudomonas aeruginosa LESB58] | purified PvdQ acylase | inhibition, % at 10 µM | 0.063% of 340,000 active | AID 488965, 2010; in the data active = inhibition above about 30%, passing the limit was not always enough; inconclusive = no clear call, values can overlap the other calls
# dFosB act-1: activators of delta FosB homodimer, primary screen, biochemical, fluorescence polarization, TAMRA-CDK5 oligo, single point | Protein FosB (Mus musculus), P13346 | purified delta FosB; percent of positive-control signal above neutral wells | activation, % at 25 µM | 0.99% of 340,000 active | AID 493131, 2011;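 active = mean activation above about 17%, with every replicate also reaching it, limit read from the data, passing the limit was not always enough; inconclusive = only one of the two conditions met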
# Target sequence (P13346 whole entry, looked up): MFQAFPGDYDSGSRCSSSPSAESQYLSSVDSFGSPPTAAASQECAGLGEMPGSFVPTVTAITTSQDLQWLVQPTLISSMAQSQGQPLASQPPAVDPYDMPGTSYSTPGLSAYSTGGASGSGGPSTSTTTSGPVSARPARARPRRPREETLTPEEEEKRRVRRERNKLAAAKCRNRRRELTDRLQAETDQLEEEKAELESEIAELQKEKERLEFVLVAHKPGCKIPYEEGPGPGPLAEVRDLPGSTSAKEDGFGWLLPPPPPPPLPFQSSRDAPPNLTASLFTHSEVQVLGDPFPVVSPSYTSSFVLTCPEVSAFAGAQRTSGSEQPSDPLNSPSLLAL
# RAD54 branch: inhibitors of human RAD54 branch migration, primary screen, biochemical, fluorescence, single point; 0.14% of 360,000 active; inhibition, % at 10.4 µM; RAD54 Holliday junction branch migration, FAM/BHQ fluorescence;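 active = mean normalized replicate activity at least 40 and at least half of replicates scoring 40 or more; inconclusive = only one of the two criteria met; inactive = mean below 40 and under half of replicates reaching 40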;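 also: inhibitors cause a drop in the FAM fluorescence signal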
# SR-BI DiI inh: inhibitors of SR-BI mediated HDL lipid uptake, primary screen, ldlA[mSR-BI] cells, fluorescence, single point. ldlA[mSR-BI] CHO cells, DiI-HDL uptake fluorescence, 3 h. inhibition, % at 12.5 µM. 0.96% of 320,000 active. Scavenger receptor class B member 1 (Mus musculus), Q61009;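 active = mean replicate inhibition of at least 70% and a set share of replicates each scoring 70 or more; inconclusive = meets just one of the two criteria; inactive = fails both criteria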
# SR-BI DiI-HDL act: activators of SR-BI mediated DiI-HDL uptake, primary screen, ldlA[mSR-BI] CHO cells, DiI fluorescence | 3 h; 100 = double the neutral-control signal | activation, % at 12.5 µM | 0.096% of 320,000 active;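 active = mean replicate activation of at least 60% and every replicate at or above 60%; inconclusive = mean or all-replicate condition met, but not both; inactive = mean below 60% and not all replicates reaching 60%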
#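 material = CHO ldlA[mSR-BI] cells | medium = Ham's F12 with 0.5% BSA, HEPES 25 mM, pH 7.4 | reagent = fluorescent DiI-HDL, 10 µg/mL final | compound dosing = single-point compound dose | incubation = 3 h, 37 °C | measured by = bottom-read fluorescence, 550/595 nm | measure = HDL uptake via cellular fluorescence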
# dFosB act-2: activators of mouse delta FosB DNA binding, confirmation, biochemical, fluorescence polarization, TAMRA-CDK5 oligo, cherry-picked samples; shares compounds with dFosB act-1; purified delta FosB; normalised: neutral wells 0, positive control 100; activation, % at 24.9 µM; 2,400 tested, under 10 active;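 active = highest replicate activation at or above 34% and every replicate reaching that threshold; inconclusive = meets only one of the two criteria; inactive = meets neither criterion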;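 also: higher polarization means more probe DNA bound by delta FosB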
# Hits are given with their value; – = inactive; ? = inconclusive; · = no result shown.
SMILES,S100A4 MyoIIA,PvdQ acylase,dFosB act-1,RAD54 branch,SR-BI DiI inh,SR-BI DiI-HDL act,dFosB act-2
Cc1ccc(S(=O)(=O)N(C)C[C@@H]2Oc3ccc(NC(=O)CCCN(C)C)cc3C(=O)N([C@@H](C)CO)C[C@@H]2C)cc1,–,·,·,–,·,·,·
CC(C)(C)[S@](=O)N1Cc2cc(C(=O)NCCc3ccncc3)nc(-c3cccc(-c4ccccc4)c3)c2[C@@H]1CCO,–,·,·,·,·,·,·
O=S(=O)(N[C@@H]1CCCN(Cc2ccc(OCCO)cc2)C1)c1cc(Cl)ccc1Cl,–,·,·,–,·,·,·
CC1CCN(C2=C(NS(=O)(=O)c3ccccc3)C(=O)c3ccccc3C2=O)CC1,–,–,–,·,·,·,·
CCC(=O)Nc1ccc(Cl)c(NC(=S)NC(=O)COc2ccc(Cl)cc2)c1,·,–,55,·,–,–,–
CCCNC(=O)C[C@@H]1CC[C@H]2[C@@H](COc3ccc(NC(=O)c4ccc5c(c4)OCO5)cc3C(=O)N2C)O1,–,·,·,–,·,·,·
O=c1c2ccccc2[nH]c(=S)n1Cc1ccc2c(c1)OCO2,–,–,21,–,–,–,–
Cn1c2ccccc2c2cnn(CC(=O)Nc3ccc(Cl)cc3)c(=O)c21,–,–,26,·,·,·,–
COc1ccc(-c2nc3cc(NC(=S)NC(=O)Cc4ccccc4)ccc3o2)cc1,·,–,–,–,–,–,·
O=C(N[C@@H]1CC[C@@H](CCNS(=O)(=O)Cc2ccccc2)O[C@H]1CO)c1cnccn1,–,·,·,–,·,·,·
C[C@@H]1CCCCO[C@@H](CN(C)C(=O)CCC(F)(F)F)[C@@H](C)CN([C@H](C)CO)C(=O)c2cc(NS(C)(=O)=O)ccc2O1,–,·,·,–,·,·,·
CC(=O)Nc1ccc(/C=N/NC(=O)CNC(=O)c2ccccc2)cc1,–,–,21,·,–,–,–
Cc1nn(C)cc1/C=N/NC(=S)Nc1ccc(Cl)cc1Cl,·,–,34,–,–,–,–
CCOC(=O)C1=C(C)Nc2nc3ccccc3n2C1c1ccc(O)cc1 (stereo unspecified),–,–,–,–,–,–,·
CS(=O)(=O)NNC(=O)c1csc(Cc2c(Cl)sc3ccc(Cl)cc23)n1,–,–,36,·,–,–,–
COc1ccc(NC(=O)N(C)C[C@@H]2OCCCC[C@H](C)Oc3ccc(NS(C)(=O)=O)cc3C(=O)N([C@@H](C)CO)C[C@H]2C)cc1,–,·,·,·,·,·,·
CCC(=O)N1CC2(C1)[C@H](c1ccc(-c3ccccc3)cc1)[C@@H](CO)N2C(C)=O,–,·,·,·,·,·,·
C[C@H](CO)N1C[C@H](C)[C@H](CN(C)S(=O)(=O)c2ccccc2)Oc2ccc(N(C)C)cc2C1=O,–,·,·,–,·,·,·
CCN1CCN(c2ccc(S(=O)(=O)N3CCOCC3)cc2NC(=O)c2cc(Cl)nc3ccccc23)CC1,–,–,–,·,–,–,·
O=C(CCC(=O)c1ccc(Oc2ccccc2)cc1)Nc1cccc(Cl)c1,–,–,26.2,–,–,–,–
COc1cccc(NC(=O)N2C[C@@H](O)COC[C@H]3O[C@H](CC(=O)NC4Cc5ccccc5C4)CC[C@@H]32)c1,–,·,·,–,·,·,·
O=C(N=C1c2ccccc2CN1c1ccccc1)c1cccc([N+](=O)[O-])c1,·,–,–,·,–,–,·
COC(=O)N/N=C/c1ccc(-c2cc(Cl)cc(Cl)c2)o1,–,–,–,–,–,–,·
CC(=O)c1ccc(NC(=O)c2ccc(COc3ccccc3[N+](=O)[O-])o2)cc1,–,–,27,–,–,–,–
COc1ccccc1C1CCN(Cc2ccc3ccccc3c2)CC1,–,–,21,–,–,–,–
SMILES,S100A4 MyoIIA,PvdQ acylase,dFosB act-1,RAD54 branch,SR-BI DiI inh,SR-BI DiI-HDL act,dFosB act-2
Cc1cc2cc(C)c3nnc(SCC(=O)Nc4ccc(S(=O)(=O)N5CCCCC5)cc4)n3c2cc1C,–,–,22,·,–,–,–
COc1ccc(CC(=O)Nc2ccc(-c3noc(-c4cc(OC)c(OC)c(OC)c4)n3)cc2)cc1,·,–,21,–,–,–,–
Nc1nccc(-c2cc(-c3ccc(Cl)cc3Cl)no2)n1,–,–,93,–,–,–,–
NS(=O)(=O)c1ccc(CCNC(=O)c2cc(-c3ccccn3)nc3ccc(Br)cc23)cc1,–,–,32,·,–,–,–
O=C(Nc1ccc2c(c1)OCCO2)c1cc(-c2ccccc2)nc2ccccc12,·,–,–,–,–,–,·
NC1=NC2(CCC(c3ccccc3)CC2)n2c(nc3ccccc32)N1 (stereo unspecified),·,–,34,–,–,–,–
COc1ccc(C)cc1NS(=O)(=O)c1ccc2c(c1)n(C)c(=O)n2C,–,–,–,–,–,–,·
CCCC#Cc1ccc2c(c1)O[C@H](CN(C)C(=O)NC(C)C)[C@@H](C)CN([C@@H](C)CO)S2(=O)=O,–,·,·,–,·,·,·
COc1ccccc1NS(=O)(=O)c1cccc(C(=O)N/N=C/c2ccc(OCC(=O)O)cc2)c1,–,–,–,·,–,–,·
COc1cccc(CNC(=O)COC(=O)c2c(NC(C)=O)sc(C)c2C)c1,–,–,–,–,–,–,·
COc1ccc(-c2cc(C3CC3)nc(SCC(=O)c3cccs3)c2C#N)cc1,·,–,–,–,–,–,·
Cc1nn(Cc2ccc(F)cc2)c2sc(C(=O)Nc3nccs3)cc12,–,–,49,·,–,–,–
CO[C@@H]1CN(C)C(=O)c2cc(NC(=O)Cc3ccccc3)ccc2OC[C@H](C)N(C(C)=O)C[C@@H]1C,–,·,·,–,·,·,·
Cc1ccc(-c2ccc([C@H]3[C@H](CO)N4C(=O)CN(C(=O)Nc5cccc(F)c5)C[C@@H]34)cc2)cc1,–,·,·,·,·,·,·
Cc1csc(Nc2nc(N)c(C(=O)Nc3cc(Cl)ccc3F)o2)n1,–,–,19.8,–,–,–,–
Cc1ccc(NC(=O)c2ccc3nc(N4CCOCC4)sc3c2)c(Cl)c1,–,–,141,–,·,·,–
CC(=O)NCCNC(=O)C1CCC(CNc2nc(=S)[nH]c3ccccc23)CC1 (stereo unspecified),–,–,–,–,–,–,·
O=C(NNc1ccnc2cc(Cl)ccc12)C1CCCCC1,–,–,–,·,–,–,·
